According to ChEMBL document CHEMBL1143889, “N-Phenyl and N-phenylalkyl-maleimides acting against Candida spp.: time-to-kill, stability, interaction with maleamic acids” (2008):
In brackets after ≈: the same amount, converted by molar mass. Activity calls are given as the source filed them. The calls are words filed in the database; no cut-off is given here.

Key:
[1] = test system: Candida albicans; assay: Antifungal activity against Candida albicans ATCC 10231 pre-incubated for 2 days analysed after 24 hrs by CLSI M27-A2 method; type: functional
How it was run: (§1)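 Twofold maleimide dilutions (1000–0.98 µg/mL) in complete M27-A2 medium without inoculum were held at 37 °C, with one plate row filled on each of 7 consecutive days to give 0–7 days of pre-incubation. All wells were then inoculated with C. albicans ATCC 10231 at 1–5 × 10⁴ CFU/mL and incubated for 24 h at 37 °C. MIC was read per row, in duplicate.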

[2] = test system: Candida albicans; assay: Antifungal activity against Candida albicans ATCC 10231 pre-incubated for 1 day analysed after 24 hrs by CLSI M27-A2 method; type: functional; how it was run: as §1
[3] = test system: Pichia kudriavzevii; assay: Antifungal activity against Candida krusei C 117-2000 after 48 hrs by CLSI M27-A2 method; type: functional
How it was run: (§2)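 Broth microdilution per CLSI M27-A2 in RPMI-1640, with twofold dilutions giving final 250–0.98 µg/mL. The inoculum was modified to 1–5 × 10⁴ CFU/mL instead of 1–5 × 10³, with ketoconazole and amphotericin B as positive controls. MIC was the lowest concentration giving total growth inhibition, read visually. Strains were grown on Sabouraud-chloramphenicol agar for 24 h at 37 °C.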

[4] = test system: Candida albicans; assay: Antifungal activity against Candida albicans ATCC 10231 pre-incubated for 4 days analysed after 24 hrs by CLSI M27-A2 method; type: functional; how it was run: as §1
[5] = test system: Clavispora lusitaniae; assay: Antifungal activity against Candida lusitaniae C 131-2000 after 48 hrs by CLSI M27-A2 method; type: functional; how it was run: as §2
[6] = test system: Candida tropicalis; assay: Antifungal activity against Candida tropicalis C 137-1997 after 48 hrs by CLSI M27-A2 method; type: functional; how it was run: as §2
[7] = test system: Candida albicans; assay: Antifungal activity against Candida albicans C 126-2000 after 48 hrs by CLSI M27-A2 method; type: functional; how it was run: as §2
[8] = test system: Candida albicans; assay: Antifungal activity against Candida albicans C 125-2000 after 48 hrs by CLSI M27-A2 method; type: functional; how it was run: as §2
[9] = test system: Candida albicans; assay: Antifungal activity against Candida albicans C 130-2000 after 48 hrs by CLSI M27-A2 method; type: functional; how it was run: as §2
[10] = test system: Kluyveromyces marxianus; assay: Antifungal activity against Candida kefyr C 123-2000 after 48 hrs by CLSI M27-A2 method; type: functional; how it was run: as §2
[11] = test system: Candida albicans; assay: Antifungal activity against Candida albicans ATCC 10231 pre-incubated for 3 days analysed after 24 hrs by CLSI M27-A2 method; type: functional; how it was run: as §1
[12] = test system: Candida albicans; assay: Antifungal activity against Candida albicans C 128-2000 after 48 hrs by CLSI M27-A2 method; type: functional; how it was run: as §2
[13] = test system: Candida albicans; assay: Antifungal activity against Candida albicans C 129-2000 after 48 hrs by CLSI M27-A2 method; type: functional; how it was run: as §2
[14] = test system: Torulaspora delbrueckii; assay: Antifungal activity against Candida coliculosa C 122-2000 after 48 hrs by CLSI M27-A2 method; type: functional; how it was run: as §2
[15] = test system: Candida albicans; assay: Antifungal activity against Candida albicans ATCC 10231 preincubated for 7 days analysed after 24 hrs by CLSI M27-A2 method; type: functional; how it was run: as §1
[16] = test system: Candida albicans; assay: Antifungal activity against Candida albicans ATCC 10231 within 90 mins by time-to-kill study; type: functional, organism-based
How it was run: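 C. albicans ATCC 10231 (2–2.5 × 10⁴ CFU/mL) in 5 mL RPMI-1640 was exposed to 1× MFC of compound at 37 °C with agitation. 10 µL samples taken at 0, 30, 60, 90 and 120 min, and at 4, 8, 12 and 24 h, were plated on drug-free SDA and colonies counted after 24–48 h at 37 °C. Run in duplicate.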

[17] = test system: Nakaseomyces glabratus; assay: Antifungal activity against Candida glabrata C 115-2000 after 48 hrs by CLSI M27-A2 method; type: functional; how it was run: as §2
[18] = test system: Candida albicans; assay: Antifungal activity against Candida albicans ATCC 10231 after 24 hrs by CLSI M27-A2 method; type: functional; conditions: ATCC 10231, 24 h; how it was run: as §2
[19] = test system: Candida albicans; assay: Antifungal activity against Candida albicans ATCC 10231 pre-incubated for 5 days analysed after 24 hrs by CLSI M27-A2 method; type: functional; how it was run: as §1
[20] = test system: Candida albicans; assay: Antifungal activity against Candida albicans C 127-2000 after 48 hrs by CLSI M27-A2 method; type: functional; how it was run: as §2
[21] = test system: Candida parapsilosis; assay: Antifungal activity against Candida parapsilosis C 124-2000 after 48 hrs by CLSI M27-A2 method; type: functional; conditions: Lodderomyces parapsilosis; how it was run: as §2
[22] = test system: Candida albicans; assay: Antifungal activity against Candida albicans ATCC 10231 pre-incubated for 6 days analysed after 24 hrs by CLSI M27-A2 method; type: functional; how it was run: as §1
[23] = test system: Candida albicans; assay: Antifungal activity against Candida albicans ATCC 10231 after 48 hrs by CLSI M27-A2 method; type: functional; conditions: ATCC 10231, 48 h; how it was run: as §2

Compound | MIC [1] [µg/mL] | MIC [2] [µg/mL] | MFC [3] [µg/mL] | MIC [3] [µg/mL] | MIC [4] [µg/mL] | MFC [5] [µg/mL] | MIC [5] [µg/mL] | MFC [6] [µg/mL] | MIC [6] [µg/mL] | MIC [7] [µg/mL] | MIC [8] [µg/mL] | MIC [9] [µg/mL] | MIC [10] [µg/mL] | MIC [12] [µg/mL] | MIC [13] [µg/mL] | MIC [14] [µg/mL] | MIC [17] [µg/mL] | MIC [20] [µg/mL] | MIC [21] [µg/mL] | MIC [23] [µg/mL] | also measured
O=C1C=CC(=O)N1Cc1ccccc1 | 7.8 (≈ 41.7 µM) | 3.9 (≈ 20.8 µM) | 3.9 (≈ 20.8 µM) | 3.9 (≈ 20.8 µM) | 15.8 (≈ 84.1 µM) | 3.9 (≈ 20.8 µM) | 1.95 (≈ 10.4 µM) | 32.2 (≈ 172 µM) | 15.8 (≈ 84.1 µM) | 0.97 (≈ 5.18 µM) | 0.97 (≈ 5.18 µM) | 0.97 (≈ 5.18 µM) | 3.9 (≈ 20.8 µM) | 1.95 (≈ 10.4 µM) | 1.95 (≈ 10.4 µM) | 1.95 (≈ 10.4 µM) | 1.95 (≈ 10.4 µM) | 1.95 (≈ 10.4 µM) | 1.95 (≈ 10.4 µM) | 3.9 (≈ 20.8 µM) | MFC [7]: 3.9 µg/mL (≈ 20.8 µM); MFC [8]: 1.95 µg/mL (≈ 10.4 µM); MFC [9]: 1.95 µg/mL (≈ 10.4 µM); MFC [10]: 3.9 µg/mL (≈ 20.8 µM); MIC [11]: 7.8 µg/mL (≈ 41.7 µM); MFC [12]: 3.9 µg/mL (≈ 20.8 µM); MFC [13]: 3.9 µg/mL (≈ 20.8 µM); MFC [14]: 7.81 µg/mL (≈ 41.7 µM); MIC [15]: 500 µg/mL (≈ 2670 µM); Activity [16]: Active; MFC [17]: 1.95 µg/mL (≈ 10.4 µM); MIC [18]: 3.9 µg/mL (≈ 20.8 µM); MIC [19]: 125 µg/mL (≈ 668 µM); MFC [20]: 3.9 µg/mL (≈ 20.8 µM); MFC [21]: 3.9 µg/mL (≈ 20.8 µM); MIC [22]: 250 µg/mL (≈ 1340 µM); MFC [23]: 7.8 µg/mL (≈ 41.7 µM)
O=C1C=CC(=O)N1CCCc1ccccc1 | 3.9 (≈ 18.1 µM) | 3.9 (≈ 18.1 µM) | 7.8 (≈ 36.2 µM) | 3.9 (≈ 18.1 µM) | 15.8 (≈ 73.2 µM) | 7.8 (≈ 36.2 µM) | 1.95 (≈ 9.06 µM) | 32.2 (≈ 150 µM) | 15.8 (≈ 73.2 µM) | 0.97 (≈ 4.51 µM) | 0.97 (≈ 4.51 µM) | 0.97 (≈ 4.51 µM) | 15.8 (≈ 73.2 µM) | 3.9 (≈ 18.1 µM) | 1.95 (≈ 9.06 µM) | 3.9 (≈ 18.1 µM) | 1.95 (≈ 9.06 µM) | 1.95 (≈ 9.06 µM) | 3.9 (≈ 18.1 µM) | 3.9 (≈ 18.1 µM) | MFC [7]: 1.95 µg/mL (≈ 9.06 µM); MFC [8]: 1.95 µg/mL (≈ 9.06 µM); MFC [9]: 1.95 µg/mL (≈ 9.06 µM); MFC [10]: 7.81 µg/mL (≈ 36.3 µM); MIC [11]: 15.8 µg/mL (≈ 73.2 µM); MFC [12]: 7.81 µg/mL (≈ 36.3 µM); MFC [13]: 3.9 µg/mL (≈ 18.1 µM); MFC [14]: 32.2 µg/mL (≈ 150 µM); MIC [15]: 1000 µg/mL (≈ 4650 µM); Activity [16]: Active; MFC [17]: 3.9 µg/mL (≈ 18.1 µM); MIC [18]: 3.9 µg/mL (≈ 18.1 µM); MIC [19]: 62.5 µg/mL (≈ 290 µM); MFC [20]: 3.9 µg/mL (≈ 18.1 µM); MFC [21]: 3.9 µg/mL (≈ 18.1 µM); MIC [22]: 125 µg/mL (≈ 581 µM); MFC [23]: 7.8 µg/mL (≈ 36.2 µM)
O=C(O)/C=C\C(=O)NCCCCc1ccccc1 | – | – | – | > 250 | – | – | > 250 | – | > 250 | > 250 | > 250 | > 250 | > 250 | > 250 | > 250 | > 250 | > 250 | > 250 | > 250 | > 250 | –
C[C@@H]1[C@H](O)[C@@H](C)/C=C/C=C/C=C/C=C/C=C/C=C/C=C/[C@H](O[C@@H]2O[C@H](C)[C@@H](O)[C@H](N)[C@@H]2O)C[C@@H]2O[C@](O)(C[C@@H](O)C[C@@H](O)[C@H](O)CC[C@@H](O)C[C@@H](O)CC(=O)O[C@H]1C)C[C@H](O)[C@H]2C(=O)O [AMPHOTERICIN B] | – | – | – | 0.39 (≈ 0.422 µM) | – | – | 0.39 (≈ 0.422 µM) | – | 0.12 (≈ 0.13 µM) | 1.56 (≈ 1.69 µM) | 0.78 (≈ 0.844 µM) | 0.39 (≈ 0.422 µM) | 0.78 (≈ 0.844 µM) | 1.56 (≈ 1.69 µM) | 0.78 (≈ 0.844 µM) | 0.39 (≈ 0.422 µM) | 0.39 (≈ 0.422 µM) | 0.78 (≈ 0.844 µM) | 0.78 (≈ 0.844 µM) | 1 (≈ 1.08 µM) | –
O=C1C=CC(=O)N1CCc1ccccc1 | 7.8 (≈ 38.8 µM) | 3.9 (≈ 19.4 µM) | 7.8 (≈ 38.8 µM) | 3.9 (≈ 19.4 µM) | 31.2 (≈ 155 µM) | 7.8 (≈ 38.8 µM) | 3.9 (≈ 19.4 µM) | 32.2 (≈ 160 µM) | 15.8 (≈ 78.3 µM) | 3.9 (≈ 19.4 µM) | 1.95 (≈ 9.69 µM) | 1.95 (≈ 9.69 µM) | 3.9 (≈ 19.4 µM) | 3.9 (≈ 19.4 µM) | 1.95 (≈ 9.69 µM) | 1.95 (≈ 9.69 µM) | 1.95 (≈ 9.69 µM) | 1.95 (≈ 9.69 µM) | 3.9 (≈ 19.4 µM) | 3.9 (≈ 19.4 µM) | MFC [7]: 7.81 µg/mL (≈ 38.8 µM); MFC [8]: 1.95 µg/mL (≈ 9.69 µM); MFC [9]: 1.95 µg/mL (≈ 9.69 µM); MFC [10]: 3.9 µg/mL (≈ 19.4 µM); MIC [11]: 7.8 µg/mL (≈ 38.8 µM); MFC [12]: 7.81 µg/mL (≈ 38.8 µM); MFC [13]: 1.95 µg/mL (≈ 9.69 µM); MFC [14]: 7.81 µg/mL (≈ 38.8 µM); MIC [15]: 500 µg/mL (≈ 2480 µM); Activity [16]: Active; MFC [17]: 3.9 µg/mL (≈ 19.4 µM); MIC [18]: 3.9 µg/mL (≈ 19.4 µM); MIC [19]: 125 µg/mL (≈ 621 µM); MFC [20]: 3.9 µg/mL (≈ 19.4 µM); MFC [21]: 3.9 µg/mL (≈ 19.4 µM); MIC [22]: 250 µg/mL (≈ 1240 µM); MFC [23]: 7.8 µg/mL (≈ 38.8 µM)
CC(=O)N1CCN(c2ccc(OCC3COC(Cn4ccnc4)(c4ccc(Cl)cc4Cl)O3)cc2)CC1 (stereo not drawn) [KETOCONAZOLE] | – | – | – | 50 (≈ 94.1 µM) | – | – | 25 (≈ 47 µM) | – | 0.12 (≈ 0.226 µM) | 1.56 (≈ 2.94 µM) | 6.25 (≈ 11.8 µM) | 6.25 (≈ 11.8 µM) | 0.78 (≈ 1.47 µM) | 6.25 (≈ 11.8 µM) | 12.5 (≈ 23.5 µM) | 0.78 (≈ 1.47 µM) | 1.56 (≈ 2.94 µM) | 6.25 (≈ 11.8 µM) | 0.78 (≈ 1.47 µM) | 0.5 (≈ 0.941 µM) | –
